Screens: PubChem, several laboratories
Most compounds without a hit are left out; they make up all but 2.9% or so of the library.
NR1D1 modulator: modulators of Rev-erb alpha DNA binding, primary screen, biochemical, FITC-DNA, fluorescence polarization, uHTS. activity, % at 10 µM. AID 1259318, 2017. 370,000 compounds, 0.79% hits. Rev-erbα–FITC-DNA binding, 90 min;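 active = activity above about 14%, limit read from the data; passing the limit was not always enough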
Target sequence (P20393 whole entry, looked up): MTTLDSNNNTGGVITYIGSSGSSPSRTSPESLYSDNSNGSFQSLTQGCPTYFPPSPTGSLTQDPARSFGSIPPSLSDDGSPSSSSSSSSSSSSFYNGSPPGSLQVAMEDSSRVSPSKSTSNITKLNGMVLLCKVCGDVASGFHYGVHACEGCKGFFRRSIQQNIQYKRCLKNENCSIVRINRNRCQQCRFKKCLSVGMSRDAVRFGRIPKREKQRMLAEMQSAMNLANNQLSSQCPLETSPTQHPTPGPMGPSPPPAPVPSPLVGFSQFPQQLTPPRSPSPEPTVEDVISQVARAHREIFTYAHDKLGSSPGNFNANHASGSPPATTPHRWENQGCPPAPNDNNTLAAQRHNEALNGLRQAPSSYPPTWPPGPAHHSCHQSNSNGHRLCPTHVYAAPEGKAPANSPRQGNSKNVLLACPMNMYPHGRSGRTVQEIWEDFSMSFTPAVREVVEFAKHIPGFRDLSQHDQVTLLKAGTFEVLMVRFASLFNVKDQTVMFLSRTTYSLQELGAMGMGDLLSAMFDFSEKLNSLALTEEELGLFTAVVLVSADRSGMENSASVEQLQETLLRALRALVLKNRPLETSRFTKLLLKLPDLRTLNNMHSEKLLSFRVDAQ
iPSC survival up: enhancers of single-cell hiPSC survival, primary screen, ATPlite luminescence. 100% = ROCK inhibitor wells, 0% = DMSO. 360,000 compounds, 0.044% hits. survival enhancement, % at 20 µM; in the data active = survival enhancement above about 18%;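 note: cells exposed to compounds for 16 hours before the ATP read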
H9c2 TAG inh: inhibitors of triacylglycerol accumulation, primary screen, cell-based, uHTS, fluorescence, H9c2; inhibition, % at 12.5 µM; H9c2 cells, Nile Red lipid (TAG) fluorescence; cells loaded with 200 µM oleic acid; 230,000 compounds, 0.66% hits;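 active = pattern-corrected inhibition of lipid staining of at least 50% with the nuclear-stain viability signal not falling by more than 50%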
PG9 Ab binder: binders of HIV-1 gp120 antibody PG9, primary screen, biochemical, TR-FRET; inhibition, % at 6.7 µM; HIV-1 gp120 / PG9 antibody interaction; TR-FRET gp120-PG9 antibody binding; 360,000 compounds, 0.43% hits; AID 624416, 2012; in the data active = inhibition above about 8.5%
T cruzi repl: inhibitors of intracellular T. cruzi growth, primary screen, luminescence, NIH3T3 host cells. T. cruzi beta-gal in NIH3T3, 90 h. inhibition, % (no concentration beside the values). 300,000 compounds, 1.4% hits. AID 1885, 2009;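 active = mean inhibition across valid replicates above about 55%, limit read from the data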;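 note: signal also drops with host cell toxicity which is not excluded here; higher percent means less beta-gal luminescence so fewer parasites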
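Material: NIH/3T3 host cells with β-galactosidase reporter T. cruzi; Input: 5,000 host fibroblasts per well; Medium: DMEM, 2% fetal bovine serum; Compound: 50 nL DMSO compound solution per well; Schedule: 3 h host attachment, then at least 90 h co-culture; Detection: luminescent β-galactosidase signal after 60 min lysis.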
beta cell repl: inducers of MIN6 beta-cell proliferation, primary screen, ATP luminescence, uHTS; MIN6 cells proliferation, ATPlite luminescence, 48 h; cells starved in 0.2% serum; 100% = growth in 10% serum; proliferation, % at 10 µM; 330,000 compounds, 0.29% hits; AID 2380, 2010;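 active = compounds whose signal lies at least 3.5 SD above the mean of all wells on their plate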
Hits are given with their value.

C=CCOc1ccccc1CNc1ccc2c(c1)OCCO2 was read as iPSC survival up inactive, H9c2 TAG inh inactive, T cruzi repl 73.0 and beta cell repl inactive.
COc1ccc(NC(=O)C(=O)NCC(=O)Nc2cc(OC)ccc2OC)cc1 was read as NR1D1 modulator inactive, iPSC survival up inactive, H9c2 TAG inh inactive, PG9 Ab binder inactive, T cruzi repl inactive and beta cell repl inactive.
NC(N)=N/N=C/c1ccccc1 was read as NR1D1 modulator inactive, iPSC survival up inactive, PG9 Ab binder inactive, T cruzi repl 62 and beta cell repl inactive.
`COC(=O)c1ccc(C2Nc3cccc4cccc(c34)N2)cc1` gave NR1D1 modulator inactive, iPSC survival up inactive, H9c2 TAG inh inactive, PG9 Ab binder inactive, T cruzi repl 67 and beta cell repl inactive.
Cc1ccc(C[n+]2cccc(-c3ccccc3)c2)c(C)c1 was read as NR1D1 modulator inactive, iPSC survival up inactive, PG9 Ab binder inactive, T cruzi repl 72 and beta cell repl inactive.
For COc1ccc(C(CNc2ccc(S(=O)(=O)N3CCCC3)cc2[N+](=O)[O-])N2CCCC2)cc1 (centres undefined) the results were NR1D1 modulator inactive, iPSC survival up inactive, PG9 Ab binder inactive, T cruzi repl 59 and beta cell repl inactive.
CCOc1ccc(NC(=O)Cn2sc3nc(C)cc(C)c3c2=O)cc1 was read as iPSC survival up inactive, H9c2 TAG inh inactive, T cruzi repl inactive and beta cell repl inactive.
`COc1ccc2[nH]c3c(c2c1)CCN1C(=O)C(CC(=O)NCCC2=CCCCC2)C[C@H](C(=O)N2CCOCC2)[C@@]31CCC1CCCC1` (some centres undefined) gave NR1D1 modulator inactive, iPSC survival up inactive, H9c2 TAG inh inactive and PG9 Ab binder inactive.
Screening CCc1ccc(/C=N/NC(=O)c2cc(-c3ccccc3OC)nc3ccccc23)s1 returned NR1D1 modulator inactive, iPSC survival up inactive, H9c2 TAG inh inactive, PG9 Ab binder inactive, T cruzi repl inactive and beta cell repl inactive.
`CC(OC(=O)c1ccc(C#N)cc1)C(=O)Nc1ccc(Cl)cn1` (centres undefined) gave NR1D1 modulator inactive, iPSC survival up inactive, H9c2 TAG inh inactive, PG9 Ab binder inactive and beta cell repl inactive.
For COc1ccc(NC(=O)CSc2nc3ccc(Nc4nc(N5CCOCC5)nc(N5CCOCC5)n4)cc3s2)cc1 the results were NR1D1 modulator inactive, iPSC survival up inactive, PG9 Ab binder inactive, T cruzi repl inactive and beta cell repl inactive.
For CCN1CCc2c(sc(NC(=O)c3ccc4ccccc4c3)c2C(N)=O)C1 the results were NR1D1 modulator inactive, iPSC survival up inactive, H9c2 TAG inh inactive, PG9 Ab binder inactive, T cruzi repl 61.8 and beta cell repl inactive.
Screening O=C(Nc1ccc(N2CCCC2)c(Cl)c1)c1ccc2c(c1)OCCO2 returned NR1D1 modulator inactive, iPSC survival up inactive, H9c2 TAG inh inactive, PG9 Ab binder inactive, T cruzi repl 59 and beta cell repl inactive.
`CCOc1ccccc1CN1CCN(Cc2[nH]c3ccccc3c2C)CC1CCO` (centres undefined) gave NR1D1 modulator inactive, iPSC survival up inactive, PG9 Ab binder inactive, T cruzi repl 66 and beta cell repl inactive.
CCc1ccc(OCC(=O)NC(NC(=S)Nc2ccccc2C)C(Cl)(Cl)Cl)cc1 (centres undefined) was read as NR1D1 modulator inactive, iPSC survival up inactive, PG9 Ab binder inactive, T cruzi repl 55 and beta cell repl inactive.
`CN1c2ccc([N+](=O)[O-])cc2N(C)C1(C)c1ccccc1` (centres undefined) gave NR1D1 modulator inactive, iPSC survival up inactive, H9c2 TAG inh inactive, PG9 Ab binder inactive, T cruzi repl 57 and beta cell repl inactive.
Screening Cc1cccn2c(=O)c3cc(C(=O)N4CC(C)CC(C)C4)sc3nc12 (centres undefined) returned NR1D1 modulator inactive, iPSC survival up inactive, PG9 Ab binder inactive, T cruzi repl inactive and beta cell repl inactive.
COc1cccc(-c2nc(CCl)cs2)c1 was read as NR1D1 modulator inactive, iPSC survival up inactive, H9c2 TAG inh inactive, PG9 Ab binder inactive, T cruzi repl 60.7 and beta cell repl inactive.
Cc1ccc(CN2CCSc3ccc(C(=O)NC4CCN(Cc5ccccc5)CC4)cc32)cc1 was read as NR1D1 modulator inactive, iPSC survival up inactive, H9c2 TAG inh inactive, PG9 Ab binder inactive, T cruzi repl 57.5 and beta cell repl inactive.
C(=C\c1ccco1)/C1=NN(c2ccccc2)C(c2ccco2)C1 (centres undefined) was read as iPSC survival up inactive, H9c2 TAG inh inactive, T cruzi repl inactive and beta cell repl inactive.
For Clc1ccc2[nH]cc(-c3nnnn3-c3ccc4ccccc4c3)c2c1 the results were NR1D1 modulator inactive, iPSC survival up inactive, H9c2 TAG inh inactive, PG9 Ab binder inactive, T cruzi repl 69 and beta cell repl inactive.
Screening O=C(NCc1ccccn1)c1ccc(OC2CCN(Cc3ccccc3)CC2)cc1 returned NR1D1 modulator inactive, iPSC survival up inactive, H9c2 TAG inh inactive, PG9 Ab binder inactive, T cruzi repl inactive and beta cell repl inactive.
`CCOC(=O)C1(Cc2ccccc2)CCN(Cc2cnc(N3CCOCC3)s2)CC1` gave NR1D1 modulator inactive, iPSC survival up inactive, H9c2 TAG inh inactive, PG9 Ab binder inactive, T cruzi repl 59 and beta cell repl inactive.
`O=C(CSc1nnc2ccccn12)Nc1ccc2c(c1)OCO2` gave NR1D1 modulator inactive, iPSC survival up inactive, H9c2 TAG inh inactive, PG9 Ab binder inactive, T cruzi repl inactive and beta cell repl inactive.
Screening COc1ccc(/C(C)=N\NC(=O)CSc2nnc(C)s2)cc1 returned NR1D1 modulator inactive, iPSC survival up inactive, PG9 Ab binder inactive, T cruzi repl inactive and beta cell repl inactive.
Screening c1ccc(Cc2c[nH]c3ccccc23)cc1 returned NR1D1 modulator inactive, iPSC survival up inactive, H9c2 TAG inh inactive, PG9 Ab binder inactive, T cruzi repl inactive and beta cell repl inactive.
`CCOC(=O)C1CCN(C(c2ccccn2)c2c(C)[nH]c3ccccc23)CC1` (centres undefined) gave NR1D1 modulator inactive, iPSC survival up inactive, H9c2 TAG inh inactive, PG9 Ab binder inactive, T cruzi repl inactive and beta cell repl inactive.
For CC[N+]1=C(C)C(C)(C)c2cc(C)ccc21 the results were NR1D1 modulator inactive, iPSC survival up inactive, H9c2 TAG inh inactive, PG9 Ab binder inactive, T cruzi repl 57 and beta cell repl inactive.
`COc1cccc(OC(=O)c2ccccc2)c1OC(=O)c1ccccc1` gave NR1D1 modulator inactive, iPSC survival up inactive, H9c2 TAG inh inactive and PG9 Ab binder inactive.
